From publication PMC4138072 (Biochemistry, 2014)
Entries after “also recorded” stand apart in the source; their conditions may differ.

Legend:
[1] = molecular target: T1, SmARG (S. mansoni arginase) (Schistosoma mansoni, UniProt Q6WVP6); experiment: Colorimetric arginase activity assay; type: biochemical; details: Figure S2b
T1 sequence (Q6WVP6 1-364): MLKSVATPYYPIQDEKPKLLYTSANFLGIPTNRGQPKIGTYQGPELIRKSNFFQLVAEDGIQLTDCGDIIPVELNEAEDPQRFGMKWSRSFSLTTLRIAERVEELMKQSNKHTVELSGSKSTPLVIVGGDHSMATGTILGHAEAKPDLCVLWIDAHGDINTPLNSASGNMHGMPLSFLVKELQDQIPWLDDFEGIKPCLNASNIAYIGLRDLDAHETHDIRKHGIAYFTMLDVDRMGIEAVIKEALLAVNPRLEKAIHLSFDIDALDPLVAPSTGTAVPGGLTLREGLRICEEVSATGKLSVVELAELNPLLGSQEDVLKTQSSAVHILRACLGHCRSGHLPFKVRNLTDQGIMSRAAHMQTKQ
Method in brief: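 Recombinant SmARG was expressed in E. coli BL21(DE3) and purified by Talon affinity then size exclusion into bicine pH 8.5 with 100 μM MnCl2. Reactions used 0.5–50 mM L-arginine in 50 mM EPPS pH 8.5 with 100 μM MnCl2, started with 1 μM enzyme at 21 °C and stopped after 1 min with acid/α-isonitrosopropiophenone. Samples were heated 1 h at 90 °C and urea read at A550. Ki came from a competitive-inhibition Michaelis–Menten fit, in triplicate.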

[2] = molecular target: T1, SmARG (S. mansoni arginase); experiment: Isothermal titration calorimetry of SmARG–inhibitor complexes; type: binding; details: ITC Kd
S. mansoni schistosomula = experiment: Helminth fluorescence bioassay; type: cell-based, Schistosoma mansoni; details: 100 μM, in vitro cocultivation
Method in brief: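 S. mansoni schistosomula were mechanically transformed and exposed to test compound at 100 μM final. Incubation was 24 h (also 72 h) at 37 °C in humidified 5% CO2. Viability was then scored by the helminth fluorescence bioassay, in duplicate.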

human arginase I [3] = experiment: Isothermal titration calorimetry, human arginase I; type: binding; details: ITC Kd, human arginase I versus SmARG
human arginase I [4] = details: cited from earlier work

| Structure (SMILES) | schistosomula viability or morphology (S. mansoni schistosomula; 24 h, 37 °C, absence of host) | schistosomula viability or morphology (S. mansoni schistosomula; 72 h (data not shown)) | enhancement of affinity compared with the parent SmARG–ABH complex [2] | also measured |
| --- | --- | --- | --- | --- |
| Cl.O=C(O)CCP(CCC(=O)O)CCC(=O)O [TCEP, Tris(2-carboxyethyl)phosphine hydrochloride] |  |  |  | SmARG activity in the presence of reducing reagents [1]: severely attenuated |
| N=C(NO)NCC[C@H](N)C(=O)O [nor-NOHA, nor-N-hydroxy-L-arginine] | no significant difference; also recorded: do not affect parasite viability | no significant difference |  | more effective than ABH in binding to SmARG ([2]; N-hydroxyguanidinium moiety versus tetrahedral boronate anion of ABH): ~4 fold |
| N[C@@H](CCCCB(O)O)C(=O)O [ABH, 2(S)-amino-6-boronohexanoic acid] | no significant difference; also recorded: do not affect parasite viability | no significant difference |  | tighter binding to human arginase I than to SmARG (human arginase I [3]): 260 fold; preferential inhibition of human arginase I compared with nor-NOHA (human arginase I [4]): at least 10 fold |
| N[C@@](CCCCB(O)O)(C(=O)O)C1CCN(Cc2ccc(Cl)c(Cl)c2)CC1 (racemic) [ABHDP, (R)-2-amino-6-borono-2-[1-(3,4-dichlorobenzyl)piperidin-4-yl]hexanoic acid] |  |  | 5 fold |  |
| N[C@](CCCCB(O)O)(CCN1CCCCC1)C(=O)O [ABHPE, (R)-2-amino-6-borono-2-[2-(piperidin-1-yl)ethyl]hexanoic acid] |  |  | 2 fold |  |
